Active and inactive are the calls of the source. The calls are words filed in the database; no cut-off is given here.
Tests used:
T98G [1] = test: Cytotoxicity against human T98G cells assessed as cell killing at 10 uM after 72 hrs by WST-1 assay relative to control; assay type: functional
How it was run: (§1)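 Maximal killing is the largest % loss of viability against 0.1% DMSO vehicle, read by WST-1 72 h after treatment, at the stated concentration. T98G/HepG2 grown in DMEM/10% FBS; patient-derived GBM grown in NeuroCult NSA with B-27, EGF and FGF2 (20 ng/mL each). Mean ± SEM of ≥3 independent experiments in triplicate.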

T98G [2] = test: Cytotoxicity against human T98G cells after 72 hrs by WST-1 assay; assay type: functional, cell-based
How it was run: (§2)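 Viability read with WST-1 72 h after treatment with increasing concentrations; DMSO vehicle 0.1% final. T98G and HepG2 grown in DMEM/10% FBS/pen-strep at 37 °C, 5% CO2. Patient-derived GBM cells (WHO grade IV; proneural, classical, mesenchymal) grown in NeuroCult NSA with B-27, 20 ng/mL EGF and 20 ng/mL FGF2. EC50 from curve fit, reported only when extrapolable. Mean of ≥3 independent experiments in triplicate.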

T98G [3] = test: Cytotoxicity against human T98G cells assessed as cell killing at 3 uM after 72 hrs by WST-1 assay relative to control; assay type: functional; how it was run: as §1
SF-295 = test: Cytotoxicity against human SF295 cells after 48 hrs by sulforhodamine B assay; assay type: functional, cell-based
GBM [4] = test: Cytotoxicity against patient-derived classical GBM cells assessed as cell killing at 1 uM after 72 hrs by WST-1 assay relative to control; assay type: functional, Homo sapiens; how it was run: as §1
Bos taurus [5] = organism: Bos taurus; test: Inhibition of [3H]colchicine binding to bovine brain tubulin at 1 uM after 1 hr liquid scintillation counting assay relative to control
[6] = Induction of bovine brain microtubule destabilization assessed as increase in free tubulin levels after 15 mins by Coomassie G-250 staining-based polyacrylamide gel electrophoresis method; parameters: species or system Bos taurus
How it was run: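 Bovine brain tubulin purified, polymerized into MTs and sheared. Sheared MTs incubated with compound at 37 °C for 15 min, then centrifuged 10 min at 42,000 rpm at 37 °C. Supernatant (free tubulin) and pellet (MT) run on polyacrylamide gels. EC50 from representative experiments repeated three times.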

GBM [7] = test: Cytotoxicity against patient-derived mesenchymal GBM cells after 72 hrs by WST-1 assay; assay type: functional, cell-based; conditions: Homo sapiens; how it was run: as §2
HCC 2998 = test: Cytotoxicity against human HCC2998 cells after 48 hrs by sulforhodamine B assay; assay type: functional, cell-based
GBM [8] = test: Cytotoxicity against patient-derived proneural GBM cells assessed as cell killing at 1 uM after 72 hrs by WST-1 assay relative to control; assay type: functional, Homo sapiens; how it was run: as §1
GBM [9] = test: Cytotoxicity against patient-derived proneural GBM cells after 72 hrs by WST-1 assay; assay type: functional, cell-based; conditions: Homo sapiens; how it was run: as §2
GBM [10] = test: Cytotoxicity against patient-derived classical GBM cells after 72 hrs by WST-1 assay; assay type: functional, cell-based; conditions: Homo sapiens; how it was run: as §2
T98G [11] = test: Cytotoxicity against human T98G cells assessed as cell killing at 1 uM after 72 hrs by WST-1 assay relative to control; assay type: functional; how it was run: as §1
SF-539 = test: Cytotoxicity against human SF539 cells after 48 hrs by sulforhodamine B assay; assay type: functional, cell-based
[12] = Inhibition of bovine brain t in presence of 0.4 mM GTP; parameters: species or system Bos taurus
HT-29 = test: Cytotoxicity against human HT-29 cells after 48 hrs by sulforhodamine B assay; assay type: functional, cell-based
Bos taurus [13] = organism: Bos taurus; test: Inhibition of [3H]colchicine binding to bovine brain tubulin at 5 uM after 1 hr liquid scintillation counting assay relative to control
COLO 205 = test: Cytotoxicity against human COLO205 cells after 48 hrs by sulforhodamine B assay; assay type: functional, cell-based
GBM [14] = test: Cytotoxicity against patient-derived mesenchymal GBM cells assessed as cell killing at 1 uM after 72 hrs by WST-1 assay relative to control; assay type: functional, Homo sapiens; how it was run: as §1
HepG2 [15] = test: Cytotoxicity against human HepG2 cells assessed as cell killing at 0.6 uM after 72 hrs by WST-1 assay relative to control; assay type: functional; how it was run: as §1
HepG2 [16] = test: Cytotoxicity against human HepG2 cells after 72 hrs by WST-1 assay; assay type: functional, cell-based; conditions: HepG2, 72 h; how it was run: as §2
T98G [17] = test: Cytotoxicity against human T98G cells assessed as cell killing at 100 nM after 72 hrs by WST-1 assay relative to control; assay type: functional
How it was run: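 T98G human GBM cells (ATCC, STR-authenticated, under 6 months in culture) grown in DMEM with 10% FBS and penicillin/streptomycin, 37 °C, 5% CO2. Exposed to increasing compound concentrations in DMSO (0.1% final) for 72 h, then WST-1 viability read. Maximal killing is the largest % viability reduction versus vehicle over the concentrations tested. Mean of ≥3 independent experiments in triplicate.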

GBM [18] = test: Cytotoxicity against patient-derived proneural GBM cells assessed as cell killing at 5.6 uM after 72 hrs by WST-1 assay relative to control; assay type: functional, Homo sapiens
How it was run: (§3)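 Patient-derived GBM cells come from freshly resected WHO grade IV tumours. They are subtyped proneural, classical or mesenchymal and kept in NeuroCult NSA medium with B-27, 20 ng/mL EGF and 20 ng/mL FGF2. Cells were treated with increasing compound concentrations (DMSO 0.1% final). Viability was read by WST-1 after 72 h. Maximal killing is the largest % reduction versus vehicle. Mean of ≥3 independent experiments in triplicate.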

GBM [19] = test: Cytotoxicity against patient-derived classical GBM cells assessed as cell killing at 5.6 uM after 72 hrs by WST-1 assay relative to control; assay type: functional, Homo sapiens; how it was run: as §3
HepG2 [20] = test: Cytotoxicity against human HepG2 cells assessed as cell killing at 5.6 uM after 72 hrs by WST-1 assay relative to control; assay type: functional; how it was run: as §1
GBM [21] = test: Cytotoxicity against patient-derived mesenchymal GBM cells assessed as cell killing at 10 uM after 72 hrs by WST-1 assay relative to control; assay type: functional, Homo sapiens; how it was run: as §3
GBM [22] = test: Cytotoxicity against patient-derived classical GBM cells assessed as cell killing at 3 uM after 72 hrs by WST-1 assay relative to control; assay type: functional, Homo sapiens; how it was run: as §1
HepG2 [23] = test: Cytotoxicity against human HepG2 cells assessed as cell killing at 10 uM after 72 hrs by WST-1 assay relative to control; assay type: functional; how it was run: as §1
GBM [24] = test: Cytotoxicity against patient-derived mesenchymal GBM cells assessed as cell killing at 3 uM after 72 hrs by WST-1 assay relative to control; assay type: functional, Homo sapiens; how it was run: as §1

CCn1c2ccccc2c2cc(C(=O)Cc3ccccc3)ccc21
%max (T98G [1]): 14% | EC50 (T98G [2]): > 10000 nM

CCn1c2ccccc2c2cc(C(=O)c3ccc(Cl)cc3)ccc21
%max (T98G [1]): 71.1% | EC50 (T98G [2]): 1500 nM

Cc1ccc(C(=O)c2ccc3c(c2)c2ccccc2n3CC(F)(F)F)c2ccccc12
%max (T98G [1]): 35.6% | EC50 (T98G [2]): 5600 nM

CCn1c2ccccc2c2cc(C(=O)c3cccc4cccnc34)ccc21
%max (T98G [1]): 60% | EC50 (T98G [2]): 8800 nM

CCn1c2ccccc2c2cc(C(=O)c3ccc(C)cc3)ccc21
%max (T98G [3]): 83.6% | EC50 (T98G [2]): 993 nM

CCn1c2ccccc2c2cc(C(=O)c3ccc(F)cc3)ccc21
%max (T98G [1]): 54.8% | EC50 (T98G [2]): 8000 nM

CCn1c2ccccc2c2cc(C(=S)c3ccc(C)c4ccccc34)ccc21
%max (T98G [3]): -17% | EC50 (T98G [2]): > 10000 nM

CCn1c2ccccc2c2cc(C(=O)N3CCN(C)CC3)ccc21
%max (T98G [1]): 13.2% | EC50 (T98G [2]): > 10000 nM

CCn1c2ccccc2c2cc(C(=O)c3cccc4ncccc34)ccc21
Activity (SF-295): Active | %max (GBM [4]): 53.9% | inhibition (Bos taurus [5]): 61% | EC50 [6]: 3400 nM | EC50 (GBM [7]): 335 nM | Activity (HCC 2998): Active | %max (GBM [8]): 44.8% | EC50 (GBM [9]): 316 nM | EC50 (GBM [10]): 407 nM | %max (T98G [11]): 74.4% | Activity (SF-539): Active | IC50 [12]: 890 nM | Activity (HT-29): Active | inhibition (Bos taurus [13]): 91% | Activity (COLO 205): Active | %max (GBM [14]): 58.9% | %max (HepG2 [15]): 28.6% | EC50 (HepG2 [16]): 66 nM | EC50 (T98G [2]): 184 nM

Cc1ccc(C(=O)n2c3ccccc3c3ccccc32)c2ccccc12
%max (T98G [1]): 89.1% | EC50 (T98G [2]): 957 nM

CCn1c2ccccc2c2cc(C(=O)c3cccc4c3NCCC4)ccc21
%max (T98G [17]): -18% | EC50 (T98G [2]): > 10000 nM

CCn1c2ccc(C(=O)c3ccc(C)c4ccccc34)cc2c2ccc(OC)cc21
%max (T98G [1]): 71.6% | EC50 (T98G [2]): 2600 nM

CCn1c2c(c3ccccc31)CN(C(=O)c1ccc(C)c3ccccc13)CC2
%max (T98G [3]): 45.1% | EC50 (T98G [2]): > 10000 nM

CCCn1c2ccccc2c2cc(C(=O)c3ccc(C)c4ccccc34)ccc21
%max (T98G [1]): 16.3% | EC50 (T98G [2]): > 10000 nM

CCn1c2ccccc2c2cc(C(=O)N3CCCc4ccccc43)ccc21
EC50 [6]: 5300 nM | %max (GBM [18]): 98.9% | EC50 (GBM [7]): 1820 nM | %max (GBM [19]): 98.6% | EC50 (GBM [9]): 613 nM | EC50 (GBM [10]): 846 nM | %max (T98G [11]): 89% | IC50 [12]: 4400 nM | %max (HepG2 [20]): 8.3% | inhibition (Bos taurus [13]): 41% | %max (GBM [21]): 97.2% | EC50 (T98G [2]): 757 nM

CCn1c2ccccc2c2cc(C(=O)c3ccc(C)c4ccccc34)ccc21
Activity (SF-295): Active | EC50 [6]: 2100 nM | EC50 (GBM [7]): 268 nM | Activity (HCC 2998): Active | EC50 (GBM [9]): 542 nM | %max (GBM [22]): 47.9% | EC50 (GBM [10]): 698 nM | Activity (SF-539): Active | IC50 [12]: 1400 nM | Activity (HT-29): Active | %max (HepG2 [20]): 25% | inhibition (Bos taurus [13]): 53% | Activity (COLO 205): Active | %max (GBM [14]): 64.3% | EC50 (HepG2 [16]): 1690 nM | %max (T98G [1]): 45.3% | EC50 (T98G [2]): 87 nM

CCn1c2ccccc2c2cc(C(=O)c3cccc4ccccc34)ccc21
%max (T98G [1]): 72% | EC50 (T98G [2]): 1700 nM

CCn1c2ccccc2c2cc(C(O)c3ccc(C)c4ccccc34)ccc21 (centres undefined)
Activity (SF-295): Active | EC50 [6]: 6400 nM | %max (HepG2 [23]): 30.8% | EC50 (GBM [7]): 386 nM | Activity (HCC 2998): Active | %max (GBM [8]): 44% | EC50 (GBM [9]): 630 nM | %max (GBM [22]): 56% | EC50 (GBM [10]): 633 nM | Activity (SF-539): Active | IC50 [12]: 1600 nM | Activity (HT-29): Active | inhibition (Bos taurus [13]): 70% | %max (T98G [3]): 72.8% | Activity (COLO 205): Active | EC50 (HepG2 [16]): 101 nM | EC50 (T98G [2]): 560 nM | %max (GBM [24]): 50.6%

From ChEMBL document CHEMBL4265971, “Modified carbazoles destabilize microtubules and kill glioblastoma multiform cells” (Eur J Med Chem, 2018)
